Activity calls are given as the source filed them. The calls are words filed in the database; no cut-off is given here.
Assays:
Rattus norvegicus [1] = assay: Reduction in circulating lymphocytes count in Lewis rat blood at 1 mg/kg, po measured at 4 hrs by hematology analyzer based analysis; type: functional; design: scale not given: the % may be the effect or the level left
In short: (§1)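 Lewis rats were given an oral dose as a solution or suspension in PEG300, with controls receiving vehicle only. Blood was taken by retro-orbital bleeding under isoflurane at 4 and 24 h. Lymphocytes were counted on a hematology analyzer. Reduction is relative to the vehicle group, averaged over the animals in each group (n = 3−4).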

Homo sapiens = species: Homo sapiens; assay: Inhibition of sodium channel (unknown origin) assessed as reduction in 1 and 4 Hz-induced channel current at 10 uM by patch clamp technique relative to control
[2] = Protein binding in mouse assessed as bound fraction; type: ADME; conditions: read-out: PB (converted)
Rattus norvegicus [3] = assay: Antiarthritic activity in Lewis rat model of Complete Freund's adjuvant-induced arthritis assessed as effective dose causing reduction in paw swelling administered orally once daily for 21 days after CFA injection and measured weekly three times upto day 21 by water displacement plethysmometer; type: functional; conditions: po, 504 h, time 21 day
In short: (§2)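 Male Lewis rats, 200−225 g, n = 8 per group. Immunized at the tail base with 100 μL of 10 mg/mL ground Mycobacterium butyricum in incomplete Freund's adjuvant. Oral dosing once daily in PEG300 vehicle from the day of immunization for 21 days, at 0.03, 0.1 or 1.0 mg/kg. Dexamethasone 0.1 mg/kg PO QD as positive control. Paw volume by water displacement plethysmometry, day 7 to day 21.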

[4] = molecular target: T1, Sphingosine 1-phosphate receptor 1 (Homo sapiens, UniProt P21453); assay: Agonist activity at human S1P1 assessed as stimulation of cAMP accumulation; type: functional
T1 sequence (P21453 whole entry): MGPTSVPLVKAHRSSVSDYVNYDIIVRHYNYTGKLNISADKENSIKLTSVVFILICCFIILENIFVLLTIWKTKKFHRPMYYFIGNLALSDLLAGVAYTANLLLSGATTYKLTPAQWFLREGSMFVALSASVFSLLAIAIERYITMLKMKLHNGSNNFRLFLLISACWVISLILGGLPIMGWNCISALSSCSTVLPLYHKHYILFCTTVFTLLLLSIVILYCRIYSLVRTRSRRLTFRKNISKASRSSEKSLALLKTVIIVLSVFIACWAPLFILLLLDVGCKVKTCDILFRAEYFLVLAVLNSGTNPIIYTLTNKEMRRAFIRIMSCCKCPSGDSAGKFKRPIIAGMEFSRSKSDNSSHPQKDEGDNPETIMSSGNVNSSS

[5] = Cmax in rat at 1 mg/kg, po or 1 mg/kg, iv; type: ADME, organism-based; design: dose 1 mg/kg; conditions: in vivo
[6] = Cmax in mouse at 5 mg/kg, po or 2 mg/kg, iv; type: ADME, organism-based; design: dose 5 mg/kg; conditions: in vivo
Cytochrome P450 2D6 = Cytochrome P450 2D6 (Homo sapiens, UniProt P10635); assay: Inhibition of CYP2D6 (unknown origin); type: ADME
Sequence of Cytochrome P450 2D6 (P10635 whole entry): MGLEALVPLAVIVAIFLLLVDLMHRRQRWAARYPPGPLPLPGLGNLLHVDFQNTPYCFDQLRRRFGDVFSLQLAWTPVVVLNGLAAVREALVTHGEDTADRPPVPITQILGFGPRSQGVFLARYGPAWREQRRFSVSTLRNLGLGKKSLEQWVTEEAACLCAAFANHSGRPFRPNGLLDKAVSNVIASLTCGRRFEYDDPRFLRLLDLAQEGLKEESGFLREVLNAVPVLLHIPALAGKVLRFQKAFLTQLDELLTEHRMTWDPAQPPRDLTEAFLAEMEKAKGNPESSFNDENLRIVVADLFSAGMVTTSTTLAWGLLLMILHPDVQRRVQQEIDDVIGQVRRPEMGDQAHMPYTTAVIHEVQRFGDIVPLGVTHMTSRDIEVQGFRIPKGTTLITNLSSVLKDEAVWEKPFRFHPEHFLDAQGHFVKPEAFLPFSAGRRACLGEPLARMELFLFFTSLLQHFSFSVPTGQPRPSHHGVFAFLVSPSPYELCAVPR

[7] = AUC in mouse at 5 mg/kg, po; type: ADME, organism-based; design: dose 5 mg/kg; conditions: in vivo
[8] = AUC in cynomolgus monkey at 0.5 mg/kg, po; type: ADME, organism-based, Macaca fascicularis; design: dose 0.5 mg/kg; conditions: in vivo
[9] = Clearance in dog at 0.1 mg/kg, po or 0.1 mg/kg, iv; type: ADME, organism-based, Canis lupus familiaris; conditions: in vivo
[10] = molecular target: Sphingosine 1-phosphate receptor 3 (Homo sapiens, UniProt Q99500); assay: Agonist activity at human S1P3 expressed in CHO cell membranes assessed as stimulation of [35S]-GTPgamma-S binding measured after 45 mins by liquid scintillation counting method; design: species or system Cell membrane
Sequence of Sphingosine 1-phosphate receptor 3 (Q99500 whole entry): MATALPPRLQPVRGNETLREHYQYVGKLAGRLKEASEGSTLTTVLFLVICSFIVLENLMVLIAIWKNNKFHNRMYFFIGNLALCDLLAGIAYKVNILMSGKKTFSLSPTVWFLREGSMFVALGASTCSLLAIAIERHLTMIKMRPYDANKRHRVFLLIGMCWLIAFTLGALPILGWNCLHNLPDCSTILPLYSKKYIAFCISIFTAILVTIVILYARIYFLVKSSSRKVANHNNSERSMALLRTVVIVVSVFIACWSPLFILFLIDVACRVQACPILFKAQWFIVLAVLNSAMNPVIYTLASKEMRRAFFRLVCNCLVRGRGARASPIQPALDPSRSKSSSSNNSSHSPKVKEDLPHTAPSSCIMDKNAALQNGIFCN

[11] = Tmax in dog at 0.1 mg/kg, po or 0.1 mg/kg, iv; type: ADME, organism-based, Canis lupus familiaris; conditions: in vivo
Cytochrome P450 2C19 = Cytochrome P450 2C19 (Homo sapiens, UniProt P33261); assay: Inhibition of CYP2C19 (unknown origin); type: ADME
Sequence of Cytochrome P450 2C19 (P33261 whole entry): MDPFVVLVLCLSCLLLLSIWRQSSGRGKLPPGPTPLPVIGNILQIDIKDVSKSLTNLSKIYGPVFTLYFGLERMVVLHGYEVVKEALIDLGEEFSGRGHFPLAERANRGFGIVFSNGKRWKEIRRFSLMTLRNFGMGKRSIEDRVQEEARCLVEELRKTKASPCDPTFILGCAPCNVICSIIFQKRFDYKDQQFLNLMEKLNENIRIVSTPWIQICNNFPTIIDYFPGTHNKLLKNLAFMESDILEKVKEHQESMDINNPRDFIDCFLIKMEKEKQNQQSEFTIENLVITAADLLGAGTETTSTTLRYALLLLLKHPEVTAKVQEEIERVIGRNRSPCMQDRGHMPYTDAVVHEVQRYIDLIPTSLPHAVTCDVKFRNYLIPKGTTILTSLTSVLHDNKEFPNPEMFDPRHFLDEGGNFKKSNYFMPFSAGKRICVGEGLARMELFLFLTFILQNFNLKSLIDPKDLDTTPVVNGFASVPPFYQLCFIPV

[12] = Tmax in rat at 1 mg/kg, po or 1 mg/kg, iv; type: ADME, organism-based; conditions: in vivo
[13] = Half-life in rat at 1 mg/kg, po or 1 mg/kg, iv; type: ADME, organism-based; conditions: in vivo
Cytochrome P450 3A4 = Cytochrome P450 3A4 (Homo sapiens, UniProt P08684); assay: Inhibition of CYP3A4 (unknown origin) using 7-benzyloxy resorufin as substrate; type: ADME
Sequence of Cytochrome P450 3A4 (P08684 whole entry): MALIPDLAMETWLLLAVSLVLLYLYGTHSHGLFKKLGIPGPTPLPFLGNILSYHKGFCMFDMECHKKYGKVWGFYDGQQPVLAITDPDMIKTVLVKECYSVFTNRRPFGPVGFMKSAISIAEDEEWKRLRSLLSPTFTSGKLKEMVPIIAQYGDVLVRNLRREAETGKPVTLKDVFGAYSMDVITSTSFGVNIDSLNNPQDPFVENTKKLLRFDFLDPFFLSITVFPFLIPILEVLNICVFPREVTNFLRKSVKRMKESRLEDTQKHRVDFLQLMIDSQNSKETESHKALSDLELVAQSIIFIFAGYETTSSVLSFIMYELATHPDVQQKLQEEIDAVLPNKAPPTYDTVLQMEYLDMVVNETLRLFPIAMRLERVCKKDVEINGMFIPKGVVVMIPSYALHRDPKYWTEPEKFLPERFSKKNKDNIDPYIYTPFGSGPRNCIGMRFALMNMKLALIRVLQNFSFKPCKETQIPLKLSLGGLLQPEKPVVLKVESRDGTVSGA

[14] = Volume of distribution at steady state in dog at 0.1 mg/kg, po or 0.1 mg/kg, iv; type: ADME, organism-based, Canis lupus familiaris; conditions: in vivo, read-out: Vdss
[15] = Half-life in cynomolgus monkey at 0.5 mg/kg, po or 0.5 mg/kg, iv; type: ADME, organism-based, Macaca fascicularis; conditions: in vivo
[16] = Clearance in cynomolgus monkey at 0.5 mg/kg, po or 0.5 mg/kg, iv; type: ADME, organism-based, Macaca fascicularis; conditions: in vivo
Rattus norvegicus [17] = assay: Reduction in circulating lymphocytes count in Lewis rat blood administered orally measured at 4 to 24 hrs by hematology analyzer based analysis; type: functional, organism-based; in short: as §1
Rattus norvegicus [18] = assay: Antiarthritic activity in Lewis rat model of Complete Freund's adjuvant-induced arthritis assessed as reduction in paw swelling administered orally once daily for 21 days after CFA injection and measured weekly three times upto day 21 by water displacement plethysmometer; type: functional, organism-based; conditions: 504 h; in short: as §2
Rattus norvegicus [19] = assay: Antiarthritic activity in Lewis rat model of Complete Freund's adjuvant-induced arthritis at 0.03 mg/kg, po QD administered for 21 days after CFA injection and measured weekly three times upto day 21 by water displacement plethysmometry; type: functional, organism-based; conditions: time 21.0 day; in short: as §2
[20] = molecular target: Sphingosine 1-phosphate receptor 1 (Rattus norvegicus, UniProt P48303); assay: Agonist activity at rat S1P1 expressed in CHO cell membranes assessed as stimulation of [35S]-GTPgamma-S binding measured after 45 mins by liquid scintillation counting method; design: species or system Cell membrane
Sequence of Sphingosine 1-phosphate receptor 1 (Rattus norvegicus, UniProt P48303) (P48303 whole entry): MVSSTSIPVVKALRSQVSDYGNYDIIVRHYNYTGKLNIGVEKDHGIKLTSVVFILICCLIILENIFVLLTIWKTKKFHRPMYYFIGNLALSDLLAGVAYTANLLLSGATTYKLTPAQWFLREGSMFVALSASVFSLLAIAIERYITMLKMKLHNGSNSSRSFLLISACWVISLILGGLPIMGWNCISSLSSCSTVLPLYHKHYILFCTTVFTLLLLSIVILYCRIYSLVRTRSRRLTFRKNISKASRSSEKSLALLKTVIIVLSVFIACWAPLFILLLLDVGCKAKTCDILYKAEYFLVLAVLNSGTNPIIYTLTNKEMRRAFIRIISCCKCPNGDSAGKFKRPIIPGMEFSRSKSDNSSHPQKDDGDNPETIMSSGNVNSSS
In short: (§3)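 S1P1/CHO cell membranes at 3 μg protein/well with 3-fold compound dilutions. [35S]GTPγS 0.2 nM final, 45 min at room temperature. Filter-plate capture, water washes, scintillation counting. EC50 taken at 50% of each compound's own Ymax.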

Rattus norvegicus [21] = assay: Antiarthritic activity in Lewis rat model of Complete Freund's adjuvant-induced arthritis assessed as inhibition in paw swelling at 0.1 to 1 mg/kg, po qd administered for 21 days after CFA injection and measured weekly three times upto day 21 by water displacement plethysmometry; type: functional, organism-based; conditions: dose 0.1-1 mg/kg, time 21.0 day; in short: as §2
Cytochrome P450 2B6 = molecular target: T2, Cytochrome P450 2B6 (Homo sapiens, UniProt P20813); assay: Inhibition of CYP2B6 (unknown origin); type: ADME
T2 sequence (P20813 whole entry): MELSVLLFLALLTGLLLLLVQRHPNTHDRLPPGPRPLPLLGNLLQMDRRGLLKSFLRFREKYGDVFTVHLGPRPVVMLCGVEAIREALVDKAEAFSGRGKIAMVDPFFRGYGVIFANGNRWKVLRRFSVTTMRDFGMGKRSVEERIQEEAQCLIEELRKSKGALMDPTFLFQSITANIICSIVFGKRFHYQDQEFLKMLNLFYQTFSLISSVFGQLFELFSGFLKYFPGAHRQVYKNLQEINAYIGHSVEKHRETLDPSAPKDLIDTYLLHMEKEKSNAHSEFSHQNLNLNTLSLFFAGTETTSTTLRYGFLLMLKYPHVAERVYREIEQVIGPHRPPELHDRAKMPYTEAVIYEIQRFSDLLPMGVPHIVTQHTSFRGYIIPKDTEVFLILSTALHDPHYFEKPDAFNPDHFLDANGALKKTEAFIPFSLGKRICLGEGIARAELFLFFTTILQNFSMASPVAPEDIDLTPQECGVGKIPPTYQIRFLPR

[22] = Volume of distribution at steady state in rat at 1 mg/kg, po or 1 mg/kg, iv; type: ADME, organism-based; conditions: in vivo, read-out: Vdss
[23] = Ratio of plasma concentration in Lewis rat at 1 mg/kg, po measured at 4 hrs to plasma concentration in Lewis rat at 1 mg/kg, po measured at 24 hrs; type: ADME, organism-based; conditions: in vivo
[24] = Cmax in dog at 0.1 mg/kg, po or 0.1 mg/kg, iv; type: ADME, organism-based, Canis lupus familiaris; design: dose 0.1 mg/kg; conditions: in vivo
[25] = Oral bioavailability in cynomolgus monkey at 0.5 mg/kg; type: ADME, organism-based, Macaca fascicularis; conditions: in vivo
[26] = Metabolic stability in mouse assessed as half-life; type: ADME
[27] = molecular target: T1, Sphingosine 1-phosphate receptor 1; assay: Agonist activity at human S1P1 expressed in CHO cell membranes assessed as stimulation of [35S]-GTPgamma-S binding measured after 45 mins by liquid scintillation counting method relative to control; conditions: Cell membrane, filed as agonist; in short: as §3

For O=C(O)C1CN(Cc2ccc3c(c2)CCc2c-3noc2-c2onc(-c3ccccc3)c2C(F)(F)F)C1, which Activity (Rattus norvegicus [1]) is on record?
The Activity was 83%.

What about the inhibition (Homo sapiens) of the same compound?
The inhibition was 12%.

And the fraction unbound [2]?
Its fraction unbound is 0.007.

What about the ED50 (Rattus norvegicus [3]) of the same compound?
Its ED50 is 0.09 mg/kg.

And the EC50 [4]?
The EC50 was 0.032 nM.

And the Cmax [5]?
The Cmax was 140 nM.

What about the Cmax [6] of the same compound?
Its Cmax is 3600 nM.

And the IC50 (Cytochrome P450 2D6)?
Its IC50 is over 40000 nM.

What about the AUC [7] of the same compound?
The AUC was 30.3 µM·h.

What about the AUC [8] of the same compound?
Its AUC is 3.4 µM·h.

What about the clearance [9] of the same compound?
Its clearance is 1.4 mL/min/kg.

And the EC50 [10]?
Its EC50 is 4400 nM.

And the Tmax [11]?
Its Tmax is 8 h.

What about the IC50 (Cytochrome P450 2C19) of the same compound?
Its IC50 is over 40000 nM.

And the Tmax [12]?
Its Tmax is 4 h.

And the half-life [13]?
Its half-life is 7.9 h.

And the IC50 (Cytochrome P450 3A4)?
The IC50 was over 40000 nM.

And the Vd [14]?
Its Vd is 2.5 L/kg.

What about the half-life [15] of the same compound?
The half-life was 18 h.

What about the clearance [16] of the same compound?
The clearance was 2.4 mL/min/kg.

What about the EC50 (Rattus norvegicus [17]) of the same compound?
Its EC50 is 2.5 nM.

What about the EC50 (Rattus norvegicus [18]) of the same compound?
The EC50 was 24 nM.

What about the Activity (Rattus norvegicus [19]) of the same compound?
Its Activity is “inactive”.

What about the EC50 [20] of the same compound?
Its EC50 is 0.31 nM.

What about the Activity (Rattus norvegicus [21]) of the same compound?
The Activity was “Active”.

And the IC50 (Cytochrome P450 2B6)?
Its IC50 is over 40000 nM.

What about the Vd [22] of the same compound?
The Vd was 4.8 L/kg.

And the Ratio [23]?
The Ratio was 4.

And the Cmax [24]?
Its Cmax is 90 nM.

What about the bioavailability [25] of the same compound?
The bioavailability was 80%.

And the half-life [26]?
Its half-life is over 2 h.

What about the Emax [27] of the same compound?
Its Emax is 95%.
